Source: ChEMBL document CHEMBL4825688, “Synthesis, biological evaluation and molecular modeling of benzofuran piperidine derivatives as Aβ antiaggregant” (Eur J Med Chem, 2021)
pIC50: −log10 of the molar value. Activity calls are given as the source filed them. No cut-off for these calls is given here.

Columns and labels:
[1] = Cytotoxicity against human SH-SY5Y cells assessed as cell viability at 10 uM measured after 48 hrs by MTT assay relative to control
[2] = biological target: T1, Amyloid-beta precursor protein (Homo sapiens, UniProt P05067); assay: Inhibition of human amyloid beta (25 to 35) self-induced aggregation at 100 uM after 48 hrs by thioflavin-T fluorescence relative to control
How it was run: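 Aβ25-35 (10 μM, DMSO stock diluted) incubated with test compound (100 μM) in 0.05 M potassium phosphate buffer (pH 7.4) containing 0.01 M NaCl, 37 °C, 48 h; then ThT (200 μM) in 50 mM glycine-NaOH (pH 8.0) added and fluorescence read. Mean ± SD of three experiments.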

[3] = system: SH-SY5Y; assay: Neuroprotective activity against amyloid beta (25 to 35)-induced cell damage in human SH-SY5Y cells assessed as neuronal viability at 10 uM measured after 24 hrs in presence of amyloid beta (25 to 35) by MTT assay (reference value: 68.66 +/- 0.11 %); format: functional
[4] = biological target: Cholinesterase (Homo sapiens, UniProt P06276); assay: Inhibition of recombinant human BuChe using S-butyrylthiocholine iodide as substrate measured after 7 mins by Ellman's method
[5] = Antioxidant activity assessed as DPPH radical scavenging activity at 50 uM incubated for 1 hrs under light restrictive condition by UV-microplate reader assay relative to control; format: functional
How it was run: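 DPPH stock 56 mM and compound stock 500 mM in anhydrous methanol; compound at 50 µM final with DPPH in methanol. Absorbance read at 517 nm after 30 s shaking, then again after 1 h at room temperature in the dark. Scavenging % = (A control − A sample)/A control ×100.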

[6] = system: SH-SY5Y; assay: Neuroprotective activity against amyloid beta (25 to 35)-induced cell damage in human SH-SY5Y cells assessed as LDH release at 10 uM measured after 24 hrs in presence of amyloid beta (25 to 35) by LDH assay (reference value: 364.06 +/- 2.15 %); format: functional
[7] = system: SH-SY5Y; assay: Neuroprotective activity against amyloid beta (25 to 35)-induced cell damage in human SH-SY5Y cells assessed as viable at 10 uM by annexin-V and propidium iodide staining based flow cytometry analysis assay (reference value: 88.2 %); format: functional
How it was run: (§1)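 SH-SY5Y cells exposed to Aβ25-35 (10 µM) ± compounds (10 µM), then trypsinized, washed with PBS and pelleted at 1000 rpm for 3 min. Cells were stained with FITC-Annexin V and PI in binding buffer for 15 min at room temperature and analyzed by flow cytometry (10,000 events). Mean ± SD of three experiments.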

[8] = biological target: T1, Amyloid-beta precursor protein; assay: Inhibition of amyloid beta(25 to 35) (unknown origin) binding to human SH-SY5Y cell plasma membrane at 10 uM measured after 20 mins by UV-vis microplate reader assay; format: cell membranes
How it was run: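 SH-SY5Y cells seeded 24 h, then fresh medium with Aβ25-35 (10 µM) ± compounds (10 µM) for 30, 60 and 120 min. After two PBS washes, bound peptide was stained with Congo red in PBS for 20 min and read at 540 nm. Values are % of untreated cells (100%).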

[9] = biological target: Acetylcholinesterase (Homo sapiens, UniProt P22303); assay: Inhibition of recombinant human AChE using acetylthiocholine iodide as substrate measured after 7 mins by Ellman's method
[10] = organism: Homo sapiens; assay: Selectivity index, ratio of IC50 for human BuChE to IC50 for human AChE
[11] = system: SH-SY5Y; assay: Neuroprotective activity against amyloid beta (25 to 35)-induced cell damage in human SH-SY5Y cells assessed as early apoptotic cell at 10 uM by annexin-V and propidium iodide staining based flow cytometry analysis assay (reference value: 10.9 %); format: functional; how it was run: as §1
[12] = system: SH-SY5Y; assay: Neuroprotective activity against amyloid beta (25 to 35)-induced cell damage assessed as cell viability in human SH-SY5Y cells by measuring ATP at 10 uM measured after 24 hrs in presence of amyloid beta (25 to 35) by CellTiter-Glo luminescent cell viability assay (reference value: 90.95 +/- 0.82 %); format: functional
[13] = system: SH-SY5Y; assay: Neuroprotective activity against amyloid beta (25 to 35)-induced cell damage in human SH-SY5Y cells assessed as late apoptotic cell at 10 uM by annexin-V and propidium iodide staining based flow cytometry analysis assay (reference value: 0.890 %); format: functional; how it was run: as §1
[14] = system: SH-SY5Y; assay: Neuroprotective activity against amyloid beta (25 to 35)-induced cell damage in human SH-SY5Y cells assessed as increase in neuronal viability measured after 24 hrs in presence of amyloid beta (25 to 35) by MTT assay; format: functional, cell-based; conditions: dose 1-10 µM
[15] = system: SH-SY5Y; assay: Neuroprotective activity against amyloid beta (25 to 35)-induced cell damage in human SH-SY5Y cells assessed as necrotic cell at 10 uM by annexin-V and propidium iodide staining based flow cytometry analysis assay (reference value: 0 %); format: functional; how it was run: as §1
[16] = system: SH-SY5Y; assay: Neuroprotective activity against amyloid beta (25 to 35)-induced oxidative stress in human SH-SY5Y cells assessed as decrease in intracellular ROS production at 10 uM incubated with amyloid beta (25 to 35) for 24 hrs by DCFH-DA staining-based flow cytometric analysis; format: functional, cell-based
How it was run: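 SH-SY5Y (1×10⁶ cells/well) grown 24 h, then exposed to unaggregated Aβ25-35 (10 µM) ± compounds (10 µM) for 24 h at 37 °C. After three PBS washes, cells were loaded with DCFH-DA (10 µM) for 30 min, rinsed, pelleted at 1500 rpm for 5 min, resuspended in PBS and analyzed by flow cytometry (10,000 events). Mean ± SD of three experiments.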

Chain of Acetylcholinesterase (P22303 whole entry): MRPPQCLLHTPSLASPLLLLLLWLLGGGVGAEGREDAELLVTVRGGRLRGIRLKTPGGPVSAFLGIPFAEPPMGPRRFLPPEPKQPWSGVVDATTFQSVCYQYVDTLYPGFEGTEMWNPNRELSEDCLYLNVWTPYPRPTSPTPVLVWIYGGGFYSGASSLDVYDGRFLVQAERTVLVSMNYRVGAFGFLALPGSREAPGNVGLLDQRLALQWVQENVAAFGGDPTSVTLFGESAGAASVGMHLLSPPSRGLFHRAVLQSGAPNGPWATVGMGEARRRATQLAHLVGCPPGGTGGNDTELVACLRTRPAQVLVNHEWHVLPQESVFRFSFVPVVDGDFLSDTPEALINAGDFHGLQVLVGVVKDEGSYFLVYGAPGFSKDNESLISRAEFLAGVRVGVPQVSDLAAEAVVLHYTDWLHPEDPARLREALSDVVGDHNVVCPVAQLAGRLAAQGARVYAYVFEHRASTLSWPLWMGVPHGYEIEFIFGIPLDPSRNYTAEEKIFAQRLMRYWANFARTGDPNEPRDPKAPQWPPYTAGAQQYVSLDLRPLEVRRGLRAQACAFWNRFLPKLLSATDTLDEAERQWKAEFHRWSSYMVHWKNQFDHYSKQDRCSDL
Chain of Cholinesterase (P06276 whole entry): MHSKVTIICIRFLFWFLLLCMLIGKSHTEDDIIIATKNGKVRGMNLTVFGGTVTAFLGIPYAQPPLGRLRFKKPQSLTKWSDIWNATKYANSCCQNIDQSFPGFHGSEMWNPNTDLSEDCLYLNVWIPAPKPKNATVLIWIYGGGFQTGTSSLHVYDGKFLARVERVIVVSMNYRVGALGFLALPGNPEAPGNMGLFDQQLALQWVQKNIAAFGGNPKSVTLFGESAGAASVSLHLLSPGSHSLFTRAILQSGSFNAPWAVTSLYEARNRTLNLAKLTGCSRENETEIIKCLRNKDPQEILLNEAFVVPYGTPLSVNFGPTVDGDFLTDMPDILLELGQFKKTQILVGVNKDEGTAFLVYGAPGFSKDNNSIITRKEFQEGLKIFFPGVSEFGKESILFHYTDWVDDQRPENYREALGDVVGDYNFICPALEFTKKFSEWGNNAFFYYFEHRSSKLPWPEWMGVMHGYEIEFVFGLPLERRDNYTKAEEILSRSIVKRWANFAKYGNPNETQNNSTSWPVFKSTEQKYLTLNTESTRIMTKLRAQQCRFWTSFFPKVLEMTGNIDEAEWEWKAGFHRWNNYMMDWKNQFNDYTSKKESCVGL
T1 sequence (P05067 whole entry): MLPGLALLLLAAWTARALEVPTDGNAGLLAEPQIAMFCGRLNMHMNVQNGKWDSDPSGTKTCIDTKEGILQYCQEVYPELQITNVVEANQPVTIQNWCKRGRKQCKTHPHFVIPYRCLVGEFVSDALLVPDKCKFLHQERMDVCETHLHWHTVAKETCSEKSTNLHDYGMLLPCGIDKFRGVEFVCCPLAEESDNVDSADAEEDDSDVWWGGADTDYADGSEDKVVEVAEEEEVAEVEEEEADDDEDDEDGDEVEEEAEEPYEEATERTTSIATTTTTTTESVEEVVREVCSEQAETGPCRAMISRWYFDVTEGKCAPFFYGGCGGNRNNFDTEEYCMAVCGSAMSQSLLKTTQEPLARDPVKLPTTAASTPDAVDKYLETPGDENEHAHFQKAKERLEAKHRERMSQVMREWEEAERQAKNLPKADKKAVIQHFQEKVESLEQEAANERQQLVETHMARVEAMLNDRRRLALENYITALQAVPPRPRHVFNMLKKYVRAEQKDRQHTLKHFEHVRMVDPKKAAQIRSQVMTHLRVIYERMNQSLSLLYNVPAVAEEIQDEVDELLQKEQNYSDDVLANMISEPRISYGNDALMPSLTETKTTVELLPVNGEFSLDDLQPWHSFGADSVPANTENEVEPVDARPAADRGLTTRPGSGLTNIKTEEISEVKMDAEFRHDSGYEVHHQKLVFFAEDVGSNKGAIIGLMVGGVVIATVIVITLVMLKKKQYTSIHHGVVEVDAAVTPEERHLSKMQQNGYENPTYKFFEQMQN

Compound	viability at 48 h, 10 µM ([1]; SH-SY5Y cells) [%]	inhibition [2] [%]	Activity [3] [%]	pIC50 [4]	Activity [5] [%]	pIC50 [9]	Selectivity Index [10]	further results
c1ccc(CN2CCC(c3cc4ccccc4o3)CC2)cc1	105	55.4	88.91	4.27	18.2	5.29	10.8	Activity [6]: 294.64%; Activity [7]: 97.5%; inhibition (INH) [8]: Active; Activity [11]: 1.08%; Activity [12]: 101.59%; Activity [13]: 0.55%; Activity [14]: Dose-Dependent Effect; Activity [15]: 0.03%; Activity [16]: Active
Cc1c(C)c2c(c(C)c1O)CCC(C)(C(=O)O)O2 (stereo unspecified)					55.5			
Fc1ccc(CN2CCC(c3cc4ccccc4o3)CC2)cc1	101	57.7	80.8	4.25	10.8	4.67	2.6	Activity [6]: 287.37%; Activity [7]: 98.2%; inhibition (INH) [8]: Active; Activity [11]: 1.2%; Activity [12]: 104.56%; Activity [13]: 0.05%; Activity [14]: Dose-Dependent Effect; Activity [15]: 1.58%; Activity [16]: Active
COc1ccc(CN2CCC(c3oc4ccccc4c3C(=O)c3ccc(OC)c(OC)c3)CC2)cc1OC		54.4		4.21		4.17	0.9	
Oc1ccc(CN2CCC(c3cc4ccccc4o3)CC2)cc1	96.4	48.3		4.19	12.2	4.46	1.8	
COc1ccc(CN2CCC(c3oc4ccccc4c3C(=O)c3ccccc3)CC2)cc1OC		42.9		< 4.00		4.34		
COc1ccc(C(=O)c2c(C3CCN(Cc4ccccc4)CC3)oc3ccccc23)cc1	107	47.4	75.17	4.28	17.6	4.32	1.07	Activity [6]: 285%; Activity [12]: 100.79%
COc1ccc(OC)c(CN2CCC(c3cc4ccccc4o3)CC2)c1	102	51.8	79.09	4.45	11.9	4.62	0.04	Activity [6]: 324.83%; Activity [12]: 102.53%
COc1cc2c(cc1OC)C(=O)C(CC1CCN(Cc3ccccc3)CC1)C2 (stereo unspecified) [DONEPEZIL]			60.82					viability at 48 h, 10 µM ([1]; sh-sy5y): 101%
CCc1ccc(CN2CCC(c3cc4ccccc4o3)CC2)cc1		19.9		< 4.00		4.19		
c1ccc2oc(C3CCNCC3)cc2c1		45.5		4.19		4.21	1	
COc1ccc(CN2CCC(c3oc4ccccc4c3C(=O)c3ccc(OC)cc3)CC2)cc1		45		4.22		4.22	0.99	
COc1cc(/C=C/C(=O)O)ccc1O					50			
COc1ccc(C(=O)c2c(C3CCN(Cc4cc(OC)ccc4OC)CC3)oc3ccccc23)cc1		46		4.21		4.21	1.01	
COc1ccc(CN2CCC(c3oc4ccccc4c3C(=O)c3ccccc3)CC2)cc1		42.2		4.20		4.01	0.6	
COc1ccc(OC)c(CN2CCC(c3oc4ccccc4c3C(=O)c3ccc(OC)c(OC)c3)CC2)c1		37.4		4.18		4.26	1.19	
COc1cc(/C=C/C(=O)CC(=O)/C=C/c2ccc(O)c(OC)c2)ccc1O [CURCUMIN]	60		45.95					
COc1ccc(CN2CCC(c3cc4ccccc4o3)CC2)cc1OC		14.7		4.19		4.28	1.2	
Oc1ccc(/C=C/c2cc(O)cc(O)c2)cc1					45.7			
O=C(c1ccccc1)c1c(C2CCN(Cc3ccccc3)CC2)oc2ccccc12	107	61.9	76.06	< 4.00	21.6	4.38		Activity [6]: 316.05%; Activity [7]: 98.1%; inhibition (INH) [8]: Active; Activity [11]: 0.77%; Activity [12]: 95.49%; Activity [13]: 0.65%; Activity [15]: 0.52%; Activity [16]: Active
Clc1ccc(CN2CCC(c3cc4ccccc4o3)CC2)cc1		24.4		< 4.00		4.01		
COc1ccc(CN2CCC(c3cc4ccccc4o3)CC2)cc1		8.04		< 4.00		4.03		
COc1ccc(OC)c(CN2CCC(c3oc4ccccc4c3C(=O)c3ccccc3)CC2)c1		39.4		4.47		4.24	0.45	
